From PubChem BioAssay
A selection: hits, their analogues and other compounds. The true share with any hit is near 9.4%.
Beta cell apopt – beta cell apoptosis inhibition; INS-1E cytokine-induced death, ATP luminescence, 48 h; percent of positive-control rescue, neutral wells zero; actives 0.8% (n = 300,000); AID 435005; protection from apoptosis, % (no concentration beside the values);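 active means Every replicate reaches about 75%, or at least half do and their mean reaches it too, limit read from the data; inconclusive means At least half of replicates reach the limit but their mean does not; inactive means Under half of replicates reach the limit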;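 further: 0% = cytokine-treated negative control wells and 100% = positive control rescue; higher means more ATP so stronger rescue from cytokine killing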
Mdm2 MdmX PPI – disrupts the human Mdm2-MdmX interaction | O15151+Q00987 | SaOS-2 split-luciferase Mdm2/MdmX complementation, luminescence | inhibition, % at 8 µM | actives 3% (n = 330,000) | AID 485346;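 active means inhibition of at least 50% at 8 µM in the primary screen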
Target sequence (O15151 whole entry, looked up): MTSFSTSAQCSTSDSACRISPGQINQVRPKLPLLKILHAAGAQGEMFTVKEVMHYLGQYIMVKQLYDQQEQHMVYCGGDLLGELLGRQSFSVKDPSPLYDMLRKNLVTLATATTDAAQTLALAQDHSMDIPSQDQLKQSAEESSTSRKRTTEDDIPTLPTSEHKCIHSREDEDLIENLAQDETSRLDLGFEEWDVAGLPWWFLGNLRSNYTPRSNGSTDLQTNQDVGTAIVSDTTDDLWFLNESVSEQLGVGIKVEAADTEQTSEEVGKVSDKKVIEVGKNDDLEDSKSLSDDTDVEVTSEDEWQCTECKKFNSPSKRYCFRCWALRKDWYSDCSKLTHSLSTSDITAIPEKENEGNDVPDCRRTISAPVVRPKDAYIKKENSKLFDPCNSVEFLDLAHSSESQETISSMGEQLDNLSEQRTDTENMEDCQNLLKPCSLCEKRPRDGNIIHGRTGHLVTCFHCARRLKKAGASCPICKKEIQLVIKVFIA
Target sequence (Q00987 whole entry, looked up): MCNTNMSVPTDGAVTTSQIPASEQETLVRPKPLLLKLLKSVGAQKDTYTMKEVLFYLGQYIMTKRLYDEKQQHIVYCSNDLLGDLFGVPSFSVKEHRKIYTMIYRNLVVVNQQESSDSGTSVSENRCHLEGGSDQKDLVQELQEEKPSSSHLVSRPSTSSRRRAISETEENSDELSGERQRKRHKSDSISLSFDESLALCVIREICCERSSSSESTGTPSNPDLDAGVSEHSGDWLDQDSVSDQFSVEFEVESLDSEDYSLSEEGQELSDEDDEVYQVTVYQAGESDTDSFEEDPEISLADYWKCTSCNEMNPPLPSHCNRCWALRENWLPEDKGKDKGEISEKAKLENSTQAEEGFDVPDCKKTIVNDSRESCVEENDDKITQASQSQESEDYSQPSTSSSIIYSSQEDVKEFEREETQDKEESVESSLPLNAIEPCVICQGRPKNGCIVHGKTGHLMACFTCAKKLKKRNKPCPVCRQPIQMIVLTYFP
L major viab – inhibitors of Leishmania major promastigote growth. Leishmania major promastigotes, resazurin fluorescence viability. inhibition, % at 10 µM. actives 9% (n = 200,000). AID 1063; in the data active means inhibition above about 50%;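 further: promastigotes grown with compound for 44 hours at 28 °C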
T cruzi repl – T. cruzi replication inhibition; inhibition, % (test concentration not listed); actives 1.4% (n = 300,000); T. cruzi beta-gal in NIH3T3, luminescence, 90 h;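 active means mean inhibition across valid replicates above about 55%, limit read from the data; inconclusive means mean below that limit but half or more replicates reach it; inactive means mean below it, under half of replicates reach it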;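 further: signal also drops with host cell toxicity which is not excluded here; 0% = plate median of DMSO wells and 100% = zero luminescence signal; higher percent means less beta-gal luminescence so fewer parasites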
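compound dosing = single 50 nL compound addition per well in DMSO | material = NIH/3T3 host cells with β-galactosidase reporter T. cruzi | input = 5,000 host fibroblasts per well | timing = ≥90 h infection period, 3 h prior cell attachment | read-out basis = percent inhibition of parasite-derived β-gal signal | detection = GalScreen β-gal luminescence, detergent lysis, 60 min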
SKKanGAS inh – blocks kanamycin growth of S. pyogenes SKKanGAS strain; BacTiter-Glo, 6 h; inhibition, % at 7.5 µM; actives 1.3% (n = 300,000);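 active means mean replicate score, as percent of positive control median, at least 50; inconclusive means mean below 50 but one replicate at or above 50; inactive means mean and every replicate below 50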;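 further: strain carries kanamycin resistance gene driven by streptokinase promoter and grows in 40 µg/ml kanamycin; loss of luminescence reflects streptokinase promoter inhibition or plain growth inhibition; 0% = median of DMSO wells and 100% = positive control at its reference dose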
CSC inhib – cancer stem cell inhibition | inhibition, % at 7.5 µM | cancer stem cell-like cells viability, luminescence | actives 1.1% (n = 300,000); in the data active means inhibition above about 75%; inconclusive means no clear call, values can overlap the other calls; tested in HMLE shEcad cells
Active calls of the source: *; ? = inconclusive; / = no result shown; + = active, no number.

SMILES	Beta cell apopt	Mdm2 MdmX PPI	L major viab	T cruzi repl	SKKanGAS inh	CSC inhib
OCC1(Cc2cccc(Cl)c2)CCCN(Cc2cnn(-c3ccccc3)c2)C1 (stereo not given)	-14	3	85*	24	-8	32
O=C(Nc1ccccc1)Nc1ccccc1-n1ccnc1	5	6	80*	61*	-8	-19
CCOC(=O)N1CCN(Cc2nc(C3CC3)no2)CC1	0	22	9	-4	2	-2
Cc1ccc(-c2nc(NCCN3CCOCC3)c3ccccc3n2)cc1	5	-14	81*	23	2	-42
COc1ccc(C(=O)NCC2(c3ccccc3)CCCC2)c(OC)c1	12	8	/	21	6	83*
COc1ccc(OCCNc2cc(N3CCCCC3)ccc2[N+](=O)[O-])cc1	-7	15	6	43	5	-1
O=S1(=O)[C@H]2C[C@@H]3C=C[C@@]2(CN1Cc1ccc(F)cc1)O3	-7	4	/	-1	1	-2
O=C(NC(=S)Nc1ccccc1O)c1ccc(-c2ccc(Cl)cc2)o1	-14	27	-11	-11	53*	26
Cc1ccc(C(=O)ONc2ccc(N=NC(=O)c3ccccc3O)cc2)cc1	4	-10	0	-4	11	78*
COC(=O)c1ccc(CN2CCN(C3CCCCC3)C(CCO)C2)cc1 (stereo not given)	-4	9	54*	2	0	5
O=C1c2cccc3cccc(c23)C(=O)N1CC1CCN(CC(O)COCc2ccc3c(c2)OCO3)CC1 (stereo not given)	15	25	90*	41	1	28
CN1CCN(c2ccc(C(=O)c3ccc(F)cc3)cc2)CC1	-4	-92	68*	44	3	49
COC(=O)c1cc(S(=O)(=O)Nc2cccc(C)c2C)cn1C	-6	23	/	-6	0	1
Brc1ccccc1OCCCN1CCCCCC1	10	1	90*	24	0	21
CCOc1ccc(C(=O)c2ccccc2C(=O)O)cc1OCC	-7	2	-7	-7	-2	-19
CC(C)(C)OC(=O)C[C@@H]1C/C=C\C[C@@H](CC(=O)N[C@@H](CO)Cc2ccccc2)C(=O)N2CCC[C@@H]2COC1=O	-2	5	/	/	/	9
Cc1ccc([N+](=O)[O-])cc1NC(=O)c1ccc(CSc2ccccc2)cc1	-2	20	-6	-3	0	4
Cc1cc(Cl)ccc1NC(=S)NCc1cccs1	-1	12	77*	-18	13	/
O=C(NCC1CCCO1)c1ccccn1 (stereo not given)	1	-3	-2	-16	1	-12
CCCOC(=O)c1ccc(NC(=O)CSC2=Nc3ccccc3C3CC=NN23)cc1 (stereo not given)	-10	14	98*	16	2	-4
C=CCC[C@H](Cc1ccc(F)cc1)C(=O)OC[C@H](Cc1c[nH]c2ccccc12)NC(=O)[C@H](CC=C)CC(=O)N[C@H](CO)Cc1ccccc1	8	-3	/	/	/	/
O=C(C1COc2ccccc2O1)N1CCN(c2ccc([N+](=O)[O-])cc2)CC1 (stereo not given)	-3	21	/	/	/	-7
CS(=O)(=O)N1CCN(C2C3CC4CC(C3)CC2C4)CC1 (stereo not given)	2	28	80*	-5	-15	-14
CCN(CC)S(=O)(=O)c1cccc(NC(=O)COC(=O)CCC(=O)c2ccc(F)cc2)c1	/	18	-5	-4	-3	/
CCCC(=O)NC(c1ccco1)c1c(O)ccc2ccccc12 (stereo not given)	-2	1	57*	-4	-9	/
SMILES	Beta cell apopt	Mdm2 MdmX PPI	L major viab	T cruzi repl	SKKanGAS inh	CSC inhib
O=C(NC(=S)NCCN1CCOCC1)c1ccccc1Br	-9	-7	40	-8	6	-18
O=C(COc1ccc(Cl)cc1Cl)N/N=C/c1ccc[nH]1	-8	-3	/	-13	-1	79*
N#CCCN1CCN(C2=NC(=O)/C(=C\c3cccs3)S2)CC1	-4	16	-11	-17	-5	6
Cc1cccc(NC(=O)NC2CC3CCC(C2)N3Cc2ccco2)c1 (stereo not given)	0	-14	8	11	5	6
Cc1cc(N/N=C/c2c[nH]c3ccccc23)c2ccccc2n1	-15	-37	2	-7	1	20
CN(C)CCN(Cc1ccco1)C(=O)c1cc2c(Cl)nc3ccccc3c2s1	-7	21	91*	63*	7	-12
CC1CCc2nc(NC(=O)CN3CCN(Cc4ccc5c(c4)OCO5)CC3)sc2C1 (stereo not given)	17	32	99*	28	3	10
COC(=O)COc1ccccc1/C=C1/NC(=O)NC1=O	3	11	53*	4	1	/
COc1ccc(N(CC(=O)NCCC2=CCCCC2)S(=O)(=O)c2ccc(C)cc2)cc1OC	8	20	85*	46	9	-2
CCN(c1ccccc1)S(=O)(=O)c1ccc(OC)c(NC(=O)CNCC(C)O)c1 (stereo not given)	-5	30	64*	3	-4	33
COc1ccc(CCn2c(C3CCCCC3)nc3c(c(=O)c4ccccc4n3C)c2=O)cc1OC	7	24	/	/	16	-4
O=Nc1c(O)c2ccccc2c2ccccc12	109*	/	/	-8	66*	122*
O=C1/C(=C\c2ccncc2)CCc2ccccc21	-7	29	/	-28	36	-9
Cc1ccc(NCCCCO)cc1C	7	-3	5	3	8	11
CCN(CC)S(=O)(=O)c1cccc(C(=O)N/N=C/c2ccc([N+](=O)[O-])o2)c1	-1	20	100*	56*	7	12
Cc1cc(CNC(=S)Nc2ccc(Br)cc2Cl)nn1C	-1	11	-2	-8	8	-1
CC(=O)c1cc(-c2ccccc2)n(CC(=O)N2CCC(N3CCCCC3)CC2)c1C	/	/	95*	-9	5	/
CCCCN(C(=O)CSCC(=O)Nc1ccc(C)cc1)c1c(N)n(Cc2ccccc2)c(=O)[nH]c1=O	-6	6	/	-1	-1	3
CN(C1CCCC1)C1CCN(C(=O)CNC(=O)/C=C/c2cccc(C(F)(F)F)c2)CC1	-10	7	76*	4	1	16
CC(NC(=O)c1ccc(Br)cc1)c1ccccc1 (stereo not given)	2	-2	-2	-17	-11	-7
Cc1ccc(OCC(=O)Nc2ccc(S(=O)(=O)N(C)C3CCN(C)CC3)cc2)c(C)c1	11	23	/	61*	12	48
CN(CCC#N)C(=O)c1cc2c(Cl)nc3ccccc3c2s1	-3	4	/	-12	-3	-6
O=C(Nc1cc(S(=O)(=O)N2CCCCCC2)ccc1OCC(F)(F)F)c1cnccn1	7	19	/	/	/	/
